Source: ChEMBL document CHEMBL1255383, “Reduced histone deacetylase 7 activity restores function to misfolded CFTR in cystic fibrosis” (Nat Chem Biol, 2010)
Calls of active or inactive are those of the source. The rule behind the calls is not given here.

Assays:
[1] = biological target: Cystic fibrosis transmembrane conductance regulator (Homo sapiens) (UniProt P13569); assay: Inhibition of CFTR transcription assessed as decrease of CFTR protein level at 50 uM by immunoblot method
[2] = biological target: T1, Histone deacetylase 7 (Homo sapiens) (UniProt Q8WUI4); assay: Inhibition of HDAC7 in human homozygous Fdelta508 primary bronchial epithelial cells assessed as induction of short circuit currents at 1 uM for 4, 6, and 8 days relative to control; format: cell-based; settings: Epithelial cell
T1 sequence (whole entry): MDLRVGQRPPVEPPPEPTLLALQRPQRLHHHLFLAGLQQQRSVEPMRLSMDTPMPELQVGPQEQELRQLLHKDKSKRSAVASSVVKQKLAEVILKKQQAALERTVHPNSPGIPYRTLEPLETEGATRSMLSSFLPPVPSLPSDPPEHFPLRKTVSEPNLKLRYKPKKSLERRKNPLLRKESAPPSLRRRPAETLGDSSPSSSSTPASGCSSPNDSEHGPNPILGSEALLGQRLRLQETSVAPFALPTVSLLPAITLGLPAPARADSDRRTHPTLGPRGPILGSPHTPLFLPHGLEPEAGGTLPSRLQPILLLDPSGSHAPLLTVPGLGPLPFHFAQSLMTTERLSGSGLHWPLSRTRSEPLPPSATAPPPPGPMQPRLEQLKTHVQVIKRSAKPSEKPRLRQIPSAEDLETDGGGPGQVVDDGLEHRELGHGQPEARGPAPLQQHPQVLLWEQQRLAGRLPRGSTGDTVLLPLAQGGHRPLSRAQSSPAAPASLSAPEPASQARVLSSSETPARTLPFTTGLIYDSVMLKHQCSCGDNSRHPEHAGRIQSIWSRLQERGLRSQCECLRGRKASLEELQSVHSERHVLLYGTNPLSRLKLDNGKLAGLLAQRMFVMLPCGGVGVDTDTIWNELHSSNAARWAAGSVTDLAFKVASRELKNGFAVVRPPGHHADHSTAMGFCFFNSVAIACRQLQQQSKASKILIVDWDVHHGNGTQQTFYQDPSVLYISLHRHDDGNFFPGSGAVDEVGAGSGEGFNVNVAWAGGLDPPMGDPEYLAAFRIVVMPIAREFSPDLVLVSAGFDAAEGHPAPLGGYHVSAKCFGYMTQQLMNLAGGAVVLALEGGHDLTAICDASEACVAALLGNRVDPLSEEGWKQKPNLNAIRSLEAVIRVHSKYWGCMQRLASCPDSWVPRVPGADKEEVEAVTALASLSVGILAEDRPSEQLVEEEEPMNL
In short: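 Primary bronchial epithelial cells homozygous for ΔF508 from patients are grown on permeable supports. They are exposed to 1 μM for 4, 6 and 8 days against DMSO controls. ΔIsc is measured in Ussing chambers in μA/cm2, and is also compared with wild-type level.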

[3] = biological target: T1, Histone deacetylase 7 (Homo sapiens); assay: Inhibition of HDAC7 in wild-type CFTR expressing human primary lung cells assessed as induction of short circuit currents at 1 uM for 4, 6, and 8 days relative to control; format: cell-based
[4] = biological target: T1, Histone deacetylase 7 (Homo sapiens); assay: Inhibition of HDAC7 in wild-type CFTR expressing human primary lung cells assessed as forskolin-stimulated Fdelta508 CFTR channel activity at 10 uM after 24 hrs relative to control; format: cell-based; settings: in the assay text read “Fdelta508 CFTR homozygous” for “wild-type CFTR expressing”
In short: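 Primary ΔF/ΔF human bronchial epithelial cells on permeable supports receive acute treatment, 10 μM for 24 h. The result is expressed relative to control.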

[5] = In vivo inhibition of HDAC; format: organism-based
[6] = system: BHK; assay: Inhibition of HDAC expressed in hamster BHK cell line assessed as increase in plasma membrane Fdelta508 CFTR protein at 5 uM by immunofluorescence method; format: cell-based
In short: (§1)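 Surface ΔF508extope is labelled with HA.11 antibody under non-permeabilizing conditions.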

[7] = biological target: T1, Histone deacetylase 7 (Homo sapiens); assay: Inhibition of HDAC7 expressed in hamster BHK cell line assessed as increase in plasma membrane Fdelta508 CFTR protein at 1 uM by immunofluorescence method; format: cell-based; in short: as §1
[8] = biological target: T1, Histone deacetylase 7 (Homo sapiens); assay: Inhibition of HDAC7 in Fdelta508 CFTR-expressing human CFBE41o- monolayers assessed as increase in short circuit currents at 10 uM
In short: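 CFBE41o- cells stably expressing ΔF508 CFTR are cultured on permeable supports and mounted for short-circuit current (Isc) measurement.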

[9] = biological target: T1, Histone deacetylase 7 (Homo sapiens); assay: Inhibition of HDAC7 in human CFBE41o- cell line assessed as correction of mutant Fdelta508 CFTR trafficking to cell surface as glycoform at 1 uM by Immunoblot analysis
In short: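 CFBE41o- ΔF508 cells in α-MEM/10% FBS/2mM L-glutamine/puromycin are dosed at 1 μM every 24 h, chronically for up to 8 days, against DMSO. Lysates are made in Tris-HCl/NaCl/1% Triton X-100. 15μg protein is run on 8% SDS-PAGE and probed with M3A7 by chemiluminescence. Band B (ER) and band C (post-Golgi) are quantified, and the C/B ratio is calculated.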

Cystic fibrosis transmembrane conductance regulator (Homo sapiens), sequence (P13569 whole entry, looked up): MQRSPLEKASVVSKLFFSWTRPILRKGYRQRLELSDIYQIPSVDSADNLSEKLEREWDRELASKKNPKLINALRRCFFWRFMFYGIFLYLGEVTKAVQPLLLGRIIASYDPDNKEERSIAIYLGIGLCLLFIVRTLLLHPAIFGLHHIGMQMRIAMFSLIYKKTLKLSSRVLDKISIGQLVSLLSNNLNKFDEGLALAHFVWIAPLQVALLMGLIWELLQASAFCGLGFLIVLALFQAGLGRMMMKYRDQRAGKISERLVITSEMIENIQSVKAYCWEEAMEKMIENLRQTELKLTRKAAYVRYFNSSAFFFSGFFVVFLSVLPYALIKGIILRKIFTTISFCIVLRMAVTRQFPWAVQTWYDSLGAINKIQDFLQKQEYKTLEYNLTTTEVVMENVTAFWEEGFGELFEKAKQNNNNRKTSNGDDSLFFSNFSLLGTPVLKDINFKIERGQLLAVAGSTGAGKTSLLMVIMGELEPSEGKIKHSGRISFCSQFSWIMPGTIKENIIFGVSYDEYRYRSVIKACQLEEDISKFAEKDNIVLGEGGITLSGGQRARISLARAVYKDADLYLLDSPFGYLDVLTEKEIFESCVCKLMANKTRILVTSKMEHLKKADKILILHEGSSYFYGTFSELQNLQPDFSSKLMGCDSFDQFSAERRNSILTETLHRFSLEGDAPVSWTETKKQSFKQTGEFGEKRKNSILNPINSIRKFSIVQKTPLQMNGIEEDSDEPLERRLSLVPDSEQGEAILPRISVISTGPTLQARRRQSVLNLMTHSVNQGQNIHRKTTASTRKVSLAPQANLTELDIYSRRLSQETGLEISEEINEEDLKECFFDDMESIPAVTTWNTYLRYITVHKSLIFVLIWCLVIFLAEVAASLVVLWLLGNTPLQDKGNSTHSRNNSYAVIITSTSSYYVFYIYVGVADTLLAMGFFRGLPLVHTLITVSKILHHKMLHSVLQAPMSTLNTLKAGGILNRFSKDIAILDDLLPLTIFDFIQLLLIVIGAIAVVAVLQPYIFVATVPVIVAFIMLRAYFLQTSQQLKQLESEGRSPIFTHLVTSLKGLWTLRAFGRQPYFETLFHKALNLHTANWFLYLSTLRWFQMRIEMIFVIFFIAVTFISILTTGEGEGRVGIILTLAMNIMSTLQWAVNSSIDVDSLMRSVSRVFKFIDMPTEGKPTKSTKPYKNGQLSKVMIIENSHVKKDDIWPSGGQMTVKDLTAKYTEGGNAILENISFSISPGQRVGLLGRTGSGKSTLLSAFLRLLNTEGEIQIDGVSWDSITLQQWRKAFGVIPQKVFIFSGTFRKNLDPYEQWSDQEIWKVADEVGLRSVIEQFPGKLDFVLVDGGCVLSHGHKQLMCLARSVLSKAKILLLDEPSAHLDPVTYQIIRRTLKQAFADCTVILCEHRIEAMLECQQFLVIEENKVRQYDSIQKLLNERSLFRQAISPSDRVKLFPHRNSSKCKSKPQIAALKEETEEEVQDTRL

inhibition [1] | Activity [4] | IC50 [5] | SMILES | further results
Active |  |  | O=C(CCCCCCC(=O)Nc1ccccc1)NO | 
 | 3.7 uA.cm'-2 |  | C=C[C@@]1(C)CC(=O)[C@]2(O)[C@@]3(C)[C@@H](O)CCC(C)(C)[C@@H]3[C@H](O)[C@H](OC(C)=O)[C@@]2(C)O1 | Activity [2]: 6.5 uA.cm'-2; Activity [3]: 23.1 uA.cm'-2
Active |  | 1000 nM | O=C(CCCCCN1C(=O)c2cccc3cccc(c23)C1=O)NO | inhibition [7]: Active; inhibition [8]: Active; inhibition [9]: Active

Second part, the compound before the results:

SMILES | inhibition [1] | Activity [4] | IC50 [5] | further results
Nc1ccccc1NC(=O)c1ccc(CNC(=O)OCc2cccnc2)cc1 [ENTINOSTAT] | Active |  | 5000 nM | inhibition [6]: Active
O=c1c(-c2ccc(O)cc2)coc2cc(O)cc(O)c12 |  | 3.7 uA.cm'-2 |  | 
CC(/C=C/C(=O)NO)=C\[C@@H](C)C(=O)c1ccc(N(C)C)cc1 [TRICHOSTATIN] | Active |  | 100 nM | 
